Source: PMC10427982 (eBioMedicine, 2023)
Marks after values point to notes of the source that are not given here.

Tests used:
[1] = after remdesivir 30 mg/kg i.v.; cited from earlier work
[2] = tested on: human airway epithelial cells (HAE); details: cited from earlier work
[3] = Multisite microdialysis pharmacokinetics after molnupiravir; format: in vivo, rat
In short: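 Pregnant Sprague–Dawley rats at gestation day 16 (300 ± 50 g), fasted 12 h and anaesthetised with urethane 1 g/kg i.p. Test compound in normal saline given alone via femoral vein catheter. Unbound drug and metabolite sampled by microdialysis in jugular vein, fetus, placenta and amniotic fluid, perfused with citrate-dextrose solution. Dialysates every 20 min over 6 h, UHPLC-MS/MS. Ratios taken as AUC quotients ×100%. n = 6, mean ± SEM.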

[4] = Multisite microdialysis pharmacokinetics after molnupiravir; format: in vivo, rat; remark: listed apart in the source
In short: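 Pregnant Sprague–Dawley rats (gestation day 16, 300 ± 50 g), fasted 12 h, under urethane anaesthesia (1 g/kg i.p.). Test compound in normal saline, with the ENT inhibitor in 10% DMSO/90% PEG-400, given together via the femoral vein. Microdialysis probes sit in the jugular vein, fetus, placenta and amniotic fluid, perfused with ACD solution. Dialysates are collected every 20 min for 6 h and assayed by UHPLC-MS/MS. n = 6, mean ± SEM.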

[5] = animal models; cited from earlier work
[6] = cited from earlier work
[7] = single and multiple doses; cited from earlier work
[8] = lactating rats administered molnupiravir; cited from earlier work
human ENT1 = details: cited from earlier work
human ENT2 = details: cited from earlier work
[9] = blood, molnupiravir 100 mg/kg i.v. alone
[10] = female, Sprague-Dawley, rat, amniotic fluid dialysate, iv, 100 mg/kg
[11] = female, Sprague-Dawley, rat, blood dialysate, iv, 100 mg/kg
[12] = female, Sprague-Dawley, rat, fetus dialysate, iv, 100 mg/kg
[13] = female, Sprague-Dawley, rat, placenta dialysate, iv, 100 mg/kg
[14] = female, Sprague-Dawley, rat, amniotic fluid, iv, 100 mg/kg, with NBMPR (ENT inhibitor) 10 mg/kg i.v., co-administered
[15] = female, Sprague-Dawley, rat, blood, iv, 100 mg/kg, with NBMPR (ENT inhibitor) 10 mg/kg i.v., co-administered
[16] = female, Sprague-Dawley, rat, fetus, iv, 100 mg/kg, with NBMPR (ENT inhibitor) 10 mg/kg i.v., co-administered
[17] = female, Sprague-Dawley, rat, placenta, iv, 100 mg/kg, with NBMPR (ENT inhibitor) 10 mg/kg i.v., co-administered
[18] = placenta, + NBMPR 10 mg/kg i.v.
[19] = amniotic fluid, molnupiravir 100 mg/kg i.v. alone
[20] = fetus, molnupiravir 100 mg/kg i.v. alone
[21] = placenta, molnupiravir 100 mg/kg i.v. alone
[22] = amniotic fluid, + NBMPR 10 mg/kg i.v.

## N#C[C@@]1(c2ccc3c(N)ncnn23)O[C@H](CO)[C@@H](O)[C@H]1O [GS-441524]
[1]
  Transfer ratio from mother to amniotic fluid: 0.71 ± 0.19
  Transfer ratio from mother to fetus: 0.51 ± 0.18
  Transfer ratio from mother to placenta: 0.35 ± 0.09
[2]
  EC50: 180 nM

## CC(C)C(=O)OC[C@H]1O[C@@H](n2ccc(NO)nc2=O)[C@H](O)[C@@H]1O [Molnupiravir]
[3]; blood, molnupiravir 100 mg/kg i.v.
  Time up to which detected: up to 200 min
[3]; [9]
  CL: 21.89 ± 2.99 mL/min/kg
[3]; conceptus, molnupiravir 100 mg/kg i.v.
  Time for the maximum concentration in the conceptus: approximately 40 min
[3]; female, Sprague-Dawley, rat, amniotic fluid (relative to blood), iv, 100 mg/kg
  Kp: 0.05 ± 0.01
[3]; female, Sprague-Dawley, rat, amniotic fluid dialysate, intravenous, 100 mg/kg
  concentration at 60 min: 1.48 ng/mL
[3]; [10]
  AUC(0-inf): 4660 ng·h/mL
  Cmax: 2110 ± 380 ng/mL
  half-life: 828 ± 173 min
[3]; female, Sprague-Dawley, rat, amniotic fluid, iv, 100 mg/kg
  MRT: 1.73 h
[3]; female, Sprague-Dawley, rat, blood dialysate, intravenous, 100 mg/kg
  concentration at 140 min: 18.2 ng/mL
[3]; [11]
  AUC(0-inf): 61600 ng·h/mL
  Cmax: 219000 ± 42300 ng/mL
  half-life: 11 ± 2 min
[3]; female, Sprague-Dawley, rat, blood, iv, 100 mg/kg
  MRT: 0.267 h
[3]; female, Sprague-Dawley, rat, fetus (relative to blood), iv, 100 mg/kg
  Kp: 0.03 ± 0.01
[3]; female, Sprague-Dawley, rat, fetus dialysate, intravenous, 100 mg/kg
  concentration at 140 min: 3.02 ng/mL
[3]; [12]
  AUC(0-inf): 3310 ng·h/mL
  Cmax: 3540 ± 1320 ng/mL
  half-life: 29 ± 5 min
[3]; female, Sprague-Dawley, rat, fetus, iv, 100 mg/kg
  MRT: 0.7 h
[3]; female, Sprague-Dawley, rat, placenta (relative to blood), iv, 100 mg/kg
  Kp: 0.02 ± 0.009
[3]; female, Sprague-Dawley, rat, placenta dialysate, intravenous, 100 mg/kg
  concentration at 80 min: 15.1 ng/mL
[3]; [13]
  AUC(0-inf): 2420 ng·h/mL
  Cmax: 2560 ± 730 ng/mL
  half-life: 60 ± 25 min
[3]; female, Sprague-Dawley, rat, placenta, iv, 100 mg/kg
  MRT: 1.17 h
[3]; molnupiravir 100 mg/kg i.v.
  Time within which metabolized to NHC: ≤ 20 min
[4]; [14]
  AUC(0-inf): 2770 ng·h/mL
  Cmax: 2140 ± 640 ng/mL
  MRT: 88 min
  half-life: 187 ± 50 min
[4]; [15]
  AUC(0-inf): 49600 ng·h/mL
  Cmax: 261000 ± 111000 ng/mL
  MRT: 17 min
  clearance: 59.2 ± 22.6 mL/min/kg
  half-life: 12 ± 1 min
[4]; [16]
  AUC(0-inf): 1650 ng·h/mL
  Cmax: 2410 ± 180 ng/mL
  MRT: 50 min
  half-life: 26 ± 6 min
[4]; [17]
  AUC(0-inf): 1880 ng·h/mL
  Cmax: 1020 ± 190 ng/mL
  half-life: 180 ± 85 min
[4]; [18]
  MRT: 237 ± 89 min
[5]
  Increase of the bioavailability of NHC: more than 90%
[6]; 500 mg/kg
  Fetal finding at lower dose: decreased fetal body weight
[6]; 1000 mg/kg
  Fetal finding at high dose: internal and skeletal malformations of the fetus
[6]
  NOAEL for maternal and developmental toxicity: 250 mg/kg
[6]; pregnant rat model
  Finding at doses eight times the normal dose / expected exposure: developmental toxicity

## O=c1nc(NO)ccn1[C@@H]1O[C@H](CO)[C@@H](O)[C@H]1O [NHC, β-D-N4-hydroxycytidine]
[3]; amniotic fluid dialysate, 60 min after administration
  Concentration in dialysate sample (representative chromatogram): 10.05 ng/mL
[3]; [19]
  AUCtissue/AUCblood (biodistribution ratio): 0.19 ± 0.03
  Cmax: 4.78 ± 0.83 ^b μg/mL
  MRT: 2.82 ± 0.13 h
  Tmax: 150 ± 33 min
  t1/2: 148 ± 52 ^b min
[3]; blood dialysate, 140 min after molnupiravir 100 mg/kg i.v.
  Concentration in dialysate sample (representative chromatogram): 960 ng/mL
[3]; [9]
  Cmax: 116500 ± 3870 ng/mL
  MRT: 0.95 ± 0.1 h
  Tmax: 40 min
  t1/2: 45 ± 5 min
[3]; dialysates of all organs
  Time post-administration until which detected: 360 min
[3]; fetus dialysate, collected at 140 min
  Concentration in dialysate sample (representative chromatogram): 185 ng/mL
[3]; [20]
  AUCtissue/AUCblood (biodistribution ratio): 0.29 ± 0.11
  Cmax: 7.20 ± 2.10 ^b μg/mL
  MRT: 2.62 ± 0.167 h
  Tmax: 123 ± 11 ^b min
  t1/2: 492 ± 305 ^b min
[3]; placenta dialysate, 80 min after administration
  Concentration in dialysate sample (representative chromatogram): 126.2 ng/mL
[3]; [21]
  AUCtissue/AUCblood (biodistribution ratio): 0.09 ± 0.01
  Cmax: 2.98 ± 0.42 ^b μg/mL
  MRT: 2.6 ± 0.167 h
  Tmax: 90 ± 16 min
  t1/2: 138 ± 18 ^b min
[3]; range over fetus, placenta, amniotic fluid
  Transfer ratio across the blood-placenta barrier: 9–29%
[4]; [22]
  AUCtissue/AUCblood (biodistribution ratio): 0.19 ± 0.05
  Cmax: 4.21 ± 0.44 ^d μg/mL
  MRT: 294 ± 77 min
  Tmax: 100 ± 14 ^d min
  t1/2: 181 ± 56 ^d min
[4]; blood, + NBMPR 10 mg/kg i.v.
  Cmax: 97260 ± 24950 ng/mL
  MRT: 56 ± 6 min
  t1/2: 66 ± 3 min
[4]; fetus, + NBMPR 10 mg/kg i.v.
  AUCtissue/AUCblood (biodistribution ratio): 0.27 ± 0.07
  Cmax: 4.69 ± 1.92 ^d μg/mL
  MRT: 762 ± 255 min
  Tmax: 93 ± 16 ^d min
  t1/2: 507 ± 178 ^d min
[4]; [18]
  AUCtissue/AUCblood (biodistribution ratio): 0.14 ± 0.06
  Cmax: 2.95 ± 0.97 ^d μg/mL
  MRT: 251 ± 65 min
  Tmax: 106 ± 12 ^d min
  t1/2: 157 ± 56 ^d min
[5]
  Bioavailability: poor bioavailability
[7]
  Median Tmax in plasma: 1 h
[8]
  Detection in plasma of nursing pups: can be detected
Human ENT1
  Interaction with transporter: interacts
Human ENT2
  Interaction with transporter: interacts
